Results on 37 sequences are retold here after the array DNA melting data of Ke et al. (doi:10.1101/2024.01.08.574731).

Series [1] in a line: melting temperature; fluorescence melt of hairpins on a sequencing array, two-state fit, raised by 9.35 °C to match UV melts. As to conditions: sodium 0.088 M. In short, it runs like this: (§1)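 Cy3 signals were normalised both to pre-quench Cy3 and to control constructs. They came from library hairpins carrying annealed Cy3 and quencher oligos on a sequenced MiSeq flow cell, imaged in 50 mM Na-HEPES pH 8.0, 25 mM NaCl, in 2.5 °C steps up to 60 °C. Bootstrapped two-state fits gave melting temperature and folding enthalpy, and four replicates were combined by inverse variance. Fitted temperatures were then raised by 9.35 °C to match UV melts.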

Series [2] can be described thus: folding enthalpy; higher = less favourable; fluorescence melt of hairpins on a sequencing array, two-state fit. As to conditions: sodium 0.088 M. The essentials:
as §1

Turning to GGACGAGGAAACCCGTCC (((((.(....).))))), the Tm in series [1] came out at 54.2 °C. In addition, the folding enthalpy in series [2] is -39.1 kcal/mol.

With GGACGCGAAAGCGACTCC ((((((....)))..))), the Tm in series [1] is 46.2 °C. The folding enthalpy in series [2] was -11.6 kcal/mol.

On to GGACGCGAAAGCGCTCC ((((((....))).))), for which the Tm in series [1] worked out at 54.9 °C. Also, the folding enthalpy in series [2] was -20.5 kcal/mol.

As for GGACGCGAAAGCGGTTCC ((((((....)))..))), in series [1], the Tm is 45.7 °C. Moreover, the folding enthalpy in series [2] is -11.6 kcal/mol.

GGACGCGAAAGCGTTTCC ((((((....)))..))): the Tm in series [1] was found to be 36.4 °C. Moreover, the folding enthalpy in series [2] is -9.28 kcal/mol.

Regarding GGACGCGGAAACACGCCC ((.((.(....).)).)), the Tm in series [1] came out at 34.3 °C. In addition, the folding enthalpy in series [2] was -18.9 kcal/mol.

For the sequence GGACGCGGAAACGCATCC (((.(((....))).))), the Tm in series [1] was determined as 48.9 °C. In series [2], the folding enthalpy was -26.3 kcal/mol.

On to GGACGCGGAAACGCGCCC ((.((((....)))).)), for which the Tm in series [1] was determined as 61.8 °C. In addition, the folding enthalpy in series [2] is -18.6 kcal/mol.

As to GGACGCTCGAAAGAGTCC (((..(((....)))))), the Tm in series [1] was 46.5 °C. For the same sequence, in series [2], the folding enthalpy was -22.1 kcal/mol.

Consider GGACGGCCGAAAGGCTCC (((..(((....)))))), for which, in series [1], the Tm was 34.1 °C. Besides, the folding enthalpy in series [2] was -10.8 kcal/mol.

For the sequence GGACGGCGAAAGCCTCC (((.(((....)))))), in series [1], the Tm is 53.5 °C. Moreover, in series [2], the folding enthalpy is -16.4 kcal/mol.

GGACGGTCGAAAGACTCC (((..(((....)))))): in series [1], the Tm turned out to be 29.5 °C. In addition, the folding enthalpy in series [2] is -12.2 kcal/mol.

Turning to GGACGTCGAAAGACTTCC (((.(((....))).))), in series [1], the Tm amounted to 48.1 °C. Also, in series [2], the folding enthalpy was -29.9 kcal/mol.

Take GGACGTGCGAAAGCATCC (((..(((....)))))): the Tm in series [1] was determined as 30.6 °C. Also, the folding enthalpy in series [2] was -9.73 kcal/mol.

In the case of GGACGTGGAAACACGCCC ((.((((....)))).)), the Tm in series [1] worked out at 53 °C. In series [2], the folding enthalpy was -35.7 kcal/mol.

As for GGACGTGGAAACGCGTTC (.(((.(....).))).), the Tm in series [1] stood at 44.3 °C. For the same sequence, the folding enthalpy in series [2] is -24.2 kcal/mol.

For the sequence GGACTAGGAAACCAGTCC (((((.(....).))))), the Tm in series [1] is 44.8 °C. Besides, the folding enthalpy in series [2] is -31 kcal/mol.

On to GGACTAGGAAACTGGTTC (.((.((....)).)).), for which the Tm in series [1] worked out at 29.8 °C. In series [2], the folding enthalpy was -13.1 kcal/mol.

Turning to GGACTCACGAAAGTGTCC (((..(((....)))))), the Tm in series [1] was found to be 41.5 °C. Moreover, the folding enthalpy in series [2] was -19.3 kcal/mol.

Take GGACTCCGAAAGGAATCC (((.(((....))).))): the Tm in series [1] stood at 47.3 °C. The folding enthalpy in series [2] was -30.5 kcal/mol.

Regarding GGACTCCGAAAGGATCC (((.(((....)))))), in series [1], the Tm is 46.9 °C. Moreover, the folding enthalpy in series [2] is -24.5 kcal/mol.

With GGACTCGAAAGAGAGTCC ((((((....)))..))), the Tm in series [1] amounted to 54.5 °C. The folding enthalpy in series [2] is -40.5 kcal/mol.

On to GGACTCGAAAGAGCCTCC ((((((....)))..))), for which the Tm in series [1] was 42.7 °C. In series [2], the folding enthalpy was -16.9 kcal/mol.

Turning to GGACTCGAAAGAGCTTCC ((((((....)))..))), the Tm in series [1] is 35.3 °C. The folding enthalpy in series [2] was -18.9 kcal/mol.

Take GGACTCGAAAGAGTATCC ((((((....)))..))): the Tm in series [1] was 33.3 °C. Besides, in series [2], the folding enthalpy was -13.8 kcal/mol.

Consider GGACTCGGAAACAAGTCC (((((.(....).))))), for which the Tm in series [1] came to 42.2 °C. For the same sequence, the folding enthalpy in series [2] is -27.8 kcal/mol.

For GGACTGACGAAAGTCTCC (((..(((....)))))), the Tm in series [1] came out at 28.6 °C. Further, the folding enthalpy in series [2] was -9.45 kcal/mol.

Regarding GGACTGGGAAACCAGTTC (.(((((....))))).), the Tm in series [1] was determined as 50.6 °C. Besides, the folding enthalpy in series [2] was -28.6 kcal/mol.

As to GGACTGGGAAACCGGTTC (.((.((....)).)).), the Tm in series [1] was 37.5 °C. The folding enthalpy in series [2] is -25.5 kcal/mol.

Regarding GGACTTCGAAAGAACTCC (((.(((....))).))), in series [1], the Tm was determined as 29.6 °C. Further, the folding enthalpy in series [2] is -13.2 kcal/mol.

For the sequence GGACTTGAAAAAGTCC ((((((....)))))), the Tm in series [1] was found to be 58.2 °C. In addition, the folding enthalpy in series [2] is -41.9 kcal/mol.

With GGACTTGCGAAAGCATCC (((..(((....)))))), the Tm in series [1] was 26.3 °C. The folding enthalpy in series [2] is -9.43 kcal/mol.

As to GGACTTGGAAACAAGCCC ((.((((....)))).)), in series [1], the Tm turned out to be 46.1 °C. In addition, the folding enthalpy in series [2] was -31 kcal/mol.

On to GGAGAACGAAAGTTTCC (((.(((....)))))), for which the Tm in series [1] turned out to be 33.4 °C. Besides, the folding enthalpy in series [2] was -19.7 kcal/mol.

GGAGAAGGAAACTTTTCC (((.(((....))).))): the Tm in series [1] stood at 31.1 °C. Further, in series [2], the folding enthalpy is -26.2 kcal/mol.

GGAGACCGAAAGGTGTCC (((.(((....))).))): in series [1], the Tm amounted to 58.9 °C. The folding enthalpy in series [2] is -40.8 kcal/mol.

Take GGAGACGAAAGTCCGTCC ((((((....)))..))): the Tm in series [1] was found to be 32.5 °C. The folding enthalpy in series [2] was -12.4 kcal/mol.
